Data taken from ChEMBL document CHEMBL3860041, “Synthesis, biological evaluation and molecular modeling study of some new methoxylated 2-benzylthio-quinazoline-4(3H)-ones as nonclassical antifolates” (Bioorg Med Chem Lett, 2016).
In brackets after ≈: the same amount, converted by molar mass.

Columns and labels:
Dihydrofolate reductase = target: T1, Dihydrofolate reductase (Bos taurus, UniProt P00376); assay: Inhibition of bovine liver DHFR preincubated for 2 mins followed by addition of FH2 as substrate and NADPH
T1 sequence (P00376 whole entry): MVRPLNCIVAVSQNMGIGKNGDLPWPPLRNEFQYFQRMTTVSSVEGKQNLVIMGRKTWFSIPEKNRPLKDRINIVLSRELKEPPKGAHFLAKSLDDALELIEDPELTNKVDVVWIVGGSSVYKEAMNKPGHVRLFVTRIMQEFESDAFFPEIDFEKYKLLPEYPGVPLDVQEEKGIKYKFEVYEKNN

Candida albicans = assay: Antimicrobial activity against Candida albicans IFO 0583 at 200 ug/disc measured after 48 hrs by agar disc-diffusion method; type: functional; conditions: IFO 0583, 48 h, read-out: DIZ
Bacillus subtilis [1] = assay: Antimicrobial activity against Bacillus subtilis IFO 3007 at 200 ug/disc measured after 24 hrs by agar disc-diffusion method; type: functional; conditions: IFO 3007, 24 h, read-out: DIZ
Bacillus subtilis [2] = assay: Antimicrobial activity against Bacillus subtilis IFO 3007 measured after 24 hrs by microdilution method; type: functional
Staphylococcus aureus [3] = assay: Antimicrobial activity against Staphylococcus aureus IFO 3060 measured after 24 hrs by microdilution method; type: functional
Staphylococcus aureus [4] = assay: Antimicrobial activity against Staphylococcus aureus IFO 3060 at 200 ug/disc measured after 24 hrs by agar disc-diffusion method; type: functional; conditions: IFO 3060, 24 h, read-out: DIZ
Escherichia coli [5] = assay: Antimicrobial activity against Escherichia coli IFO 3301 at 200 ug/disc measured after 24 hrs by agar disc-diffusion method; type: functional; conditions: IFO 3301, 24 h, read-out: DIZ
Pseudomonas aeruginosa [6] = assay: Antimicrobial activity against Pseudomonas aeruginosa IFO 3448 at 200 ug/disc measured after 24 hrs by agar disc-diffusion method; type: functional; conditions: IFO 3448, 24 h, read-out: DIZ
Escherichia coli [7] = assay: microbe, parasite or virus in culture; conditions: IFO 3301, 24 h
[8] = Growth inhibition of human CNS cancer cells after 48 hrs by SRB assay; type: functional; conditions: Cancer cell lines
In short: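 Five-log dose range against NCI tumor cell lines, monitoring GI50, TGI and LC50 for each cell line; MG-MID values derived across the panel; 5-fluorouracil positive control.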

[9] = Growth inhibition of human prostate cancer cells after 48 hrs by SRB assay; type: functional; conditions: Cancer cell lines
In short: (§1)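 Follow-up NCI panel testing over a 5-log dose range for each cell line. GI50, TGI and LC50 were monitored, with 5-fluorouracil run as the positive control. Values are grouped by tumour subpanel.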

[10] = Growth inhibition of human renal cancer cells after 48 hrs by SRB assay; type: functional; conditions: Cancer cell lines; in short: as §1
[11] = Growth inhibition of human ovarian cancer cells after 48 hrs by SRB assay; type: functional; conditions: Cancer cell lines; in short: as §1
[12] = Growth inhibition of human breast cancer cells after 48 hrs by SRB assay; type: functional; conditions: Cancer cell lines; in short: as §1
[13] = Growth inhibition of human colon cancer cells after 48 hrs by SRB assay; type: functional; conditions: Cancer cell lines; in short: as §1
[14] = Growth inhibition of human non-small cell lung cancer cells after 48 hrs by SRB assay; type: functional; conditions: Cancer cell lines; in short: as §1
[15] = Growth inhibition of human leukemia cells after 48 hrs by SRB assay; type: functional; conditions: Leukemia cell; in short: as §1
[16] = Growth inhibition of human melanoma cells after 48 hrs by SRB assay; type: functional; conditions: Melanoma cell; in short: as §1
Pseudomonas aeruginosa [17] = assay: Antimicrobial activity against Pseudomonas aeruginosa IFO 3448 measured after 24 hrs by microdilution method; type: functional

COc1cc(CSc2nc3ccc(Cl)cc3c(=O)n2-c2ccc(Cl)cc2)cc(OC)c1OC
IC50 (Dihydrofolate reductase): 2 µM

COc1cc(CSc2nc3ccc(C)cc3c(=O)n2-c2ccc(C)cc2)cc(OC)c1OC
IC50 (Dihydrofolate reductase): 1.5 µM

COc1ccc(-n2c(SCc3cc(OC)c(OC)c(OC)c3)nc3cc(OC)c(OC)cc3c2=O)c(OC)c1
IC50 (Dihydrofolate reductase): 3 µM

COc1ccc(CSc2nc3ccc(C)cc3c(=O)n2-c2ccc(Cl)cc2)cc1
IC50 (Dihydrofolate reductase): 0.1 µM

COc1ccc(CSc2nc3ccc(Cl)cc3c(=O)n2-c2ccc(OC)cc2)cc1
IC50 (Dihydrofolate reductase): 0.1 µM

COc1cc(CSc2nc3ccc(Cl)cc3c(=O)n2-c2ccc(C)cc2)cc(OC)c1OC
IC50 (Dihydrofolate reductase): 3 µM

COc1ccc(CSc2nc3ccc(C)cc3c(=O)n2-c2ccc(C)cc2)cc1
IC50 (Dihydrofolate reductase): 1 µM

COc1ccc(CSc2nc3cc(OC)c(OC)cc3c(=O)n2-c2ccc(Cl)cc2)cc1
zone of inhibition at 200 µg/disc (Candida albicans): 8 mm
zone of inhibition at 200 µg/disc (Bacillus subtilis [1]): 18 mm
MIC (Bacillus subtilis [2]; IFO 3007, 24 h): 4 µg/mL (≈ 8.53 µM)
MIC (Staphylococcus aureus [3]; IFO 3060, 24 h): 4 µg/mL (≈ 8.53 µM)
zone of inhibition at 200 µg/disc (Staphylococcus aureus [4]): 20 mm
zone of inhibition at 200 µg/disc (Escherichia coli [5]): 15 mm
zone of inhibition at 200 µg/disc (Pseudomonas aeruginosa [6]): 8 mm
IC50 (Dihydrofolate reductase): 6 µM
MIC (Escherichia coli [7]): 8 µg/mL (≈ 17.1 µM)

COc1ccc(CSc2nc3ccc(Cl)cc3c(=O)n2-c2ccc(C)cc2)cc1
IC50 (Dihydrofolate reductase): 4 µM

COc1ccc(CSc2nc3ccc(Cl)cc3c(=O)n2-c2ccccc2)cc1
zone of inhibition at 200 µg/disc (Candida albicans): 8 mm
zone of inhibition at 200 µg/disc (Bacillus subtilis [1]): 16 mm
zone of inhibition at 200 µg/disc (Staphylococcus aureus [4]): 14 mm
zone of inhibition at 200 µg/disc (Escherichia coli [5]): 8 mm
zone of inhibition at 200 µg/disc (Pseudomonas aeruginosa [6]): 8 mm
IC50 (Dihydrofolate reductase): 0.02 µM

Clc1ccccc1C(c1ccccc1)(c1ccccc1)n1ccnc1 [CLOTRIMAZOLE]
zone of inhibition at 200 µg/disc (Candida albicans): 21 mm

COc1cc(CSc2nc3ccc(C)cc3c(=O)n2-c2ccc(Cl)cc2)cc(OC)c1OC
IC50 (Dihydrofolate reductase): 0.9 µM

COc1ccc(CSc2nc3cc(OC)c(OC)cc3c(=O)n2-c2ccc(OC)cc2)cc1
IC50 (Dihydrofolate reductase): 0.8 µM

COc1ccc(CSc2nc3ccc(Cl)cc3c(=O)n2Cc2ccccc2)cc1
IC50 (Dihydrofolate reductase): 1.1 µM

O=c1[nH]cc(F)c(=O)[nH]1 [FLUOROURACIL]
TGI [8]: > 100 µM
GI50 [9]: 22.7 µM
TGI [9]: > 100 µM
GI50 [10]: 45.6 µM
TGI [10]: > 100 µM
GI50 [11]: 61.4 µM
TGI [11]: > 100 µM
GI50 [12]: 76.4 µM
TGI [12]: > 100 µM
GI50 [13]: 8.4 µM
TGI [13]: > 100 µM
GI50 [14]: > 100 µM
TGI [14]: > 100 µM
TGI [15]: > 100 µM
CC50 ([15]; read-out: LC50 (the source's name)): > 100 µM
GI50 [16]: 70.6 µM
TGI [16]: > 100 µM

COc1ccccc1-n1c(SCc2cc(OC)c(OC)c(OC)c2)nc2ccc(C)cc2c1=O
IC50 (Dihydrofolate reductase): 1 µM

COc1ccc(CSc2nc3cc(OC)c(OC)cc3c(=O)n2Cc2ccccc2)cc1
IC50 (Dihydrofolate reductase): 0.8 µM

COc1ccc(CSc2nc3ccc(Cl)cc3c(=O)n2-c2ccc(Cl)cc2)cc1
IC50 (Dihydrofolate reductase): 3 µM

O=C(O)c1cn(C2CC2)c2cc(N3CCNCC3)c(F)cc2c1=O [CIPROFLOXACIN]
zone of inhibition at 200 µg/disc (Bacillus subtilis [1]): 35 mm
MIC (Pseudomonas aeruginosa [17]; IFO 3448, 24 h): 1 µg/mL (≈ 3.02 µM)
MIC (Bacillus subtilis [2]; IFO 3007, 24 h): 0.5 µg/mL (≈ 1.51 µM)
MIC (Staphylococcus aureus [3]; IFO 3060, 24 h): 0.5 µg/mL (≈ 1.51 µM)
zone of inhibition at 200 µg/disc (Staphylococcus aureus [4]): 32 mm
zone of inhibition at 200 µg/disc (Escherichia coli [5]): 38 mm
zone of inhibition at 200 µg/disc (Pseudomonas aeruginosa [6]): 36 mm

COc1ccc(CSc2nc3cc(OC)c(OC)cc3c(=O)n2-c2ccccc2)cc1
zone of inhibition at 200 µg/disc (Candida albicans): 12 mm
zone of inhibition at 200 µg/disc (Bacillus subtilis [1]): 26 mm
MIC (Bacillus subtilis [2]; IFO 3007, 24 h): 2 µg/mL (≈ 4.6 µM)
MIC (Staphylococcus aureus [3]; IFO 3060, 24 h): 2 µg/mL (≈ 4.6 µM)
zone of inhibition at 200 µg/disc (Staphylococcus aureus [4]): 24 mm
zone of inhibition at 200 µg/disc (Escherichia coli [5]): 14 mm
zone of inhibition at 200 µg/disc (Pseudomonas aeruginosa [6]): 8 mm
IC50 (Dihydrofolate reductase): 4 µM
MIC (Escherichia coli [7]): 8 µg/mL (≈ 18.4 µM)

COc1ccc(CSc2nc3ccc(C)cc3c(=O)n2-c2ccccc2)cc1
zone of inhibition at 200 µg/disc (Candida albicans): 8 mm
zone of inhibition at 200 µg/disc (Bacillus subtilis [1]): 22 mm
MIC (Bacillus subtilis [2]; IFO 3007, 24 h): 2 µg/mL (≈ 5.15 µM)
MIC (Staphylococcus aureus [3]; IFO 3060, 24 h): 4 µg/mL (≈ 10.3 µM)
zone of inhibition at 200 µg/disc (Staphylococcus aureus [4]): 18 mm
zone of inhibition at 200 µg/disc (Escherichia coli [5]): 16 mm
zone of inhibition at 200 µg/disc (Pseudomonas aeruginosa [6]): 12 mm
IC50 (Dihydrofolate reductase): 0.1 µM
MIC (Escherichia coli [7]): 8 µg/mL (≈ 20.6 µM)

COc1ccc(CSc2nc3ccc(Cl)cc3c(=O)n2-c2ccc(OC)cc2OC)cc1
zone of inhibition at 200 µg/disc (Candida albicans): 8 mm
zone of inhibition at 200 µg/disc (Bacillus subtilis [1]): 18 mm
MIC (Bacillus subtilis [2]; IFO 3007, 24 h): 4 µg/mL (≈ 8.53 µM)
MIC (Staphylococcus aureus [3]; IFO 3060, 24 h): 8 µg/mL (≈ 17.1 µM)
zone of inhibition at 200 µg/disc (Staphylococcus aureus [4]): 15 mm
zone of inhibition at 200 µg/disc (Escherichia coli [5]): 8 mm
zone of inhibition at 200 µg/disc (Pseudomonas aeruginosa [6]): 8 mm
IC50 (Dihydrofolate reductase): 1 µM

COc1cc2nc(SCc3cc(OC)c(OC)c(OC)c3)n(-c3ccc(C)cc3)c(=O)c2cc1OC
IC50 (Dihydrofolate reductase): 1.2 µM

COc1ccc(CSc2nc3cc(OC)c(OC)cc3c(=O)n2-c2ccc(C)cc2)cc1
IC50 (Dihydrofolate reductase): 2 µM

COc1ccc(CSc2nc3ccc(Cl)cc3c(=O)n2-c2ccccc2OC)cc1
IC50 (Dihydrofolate reductase): 0.8 µM

COc1ccc(-n2c(SCc3cc(OC)c(OC)c(OC)c3)nc3ccc(Cl)cc3c2=O)c(OC)c1
IC50 (Dihydrofolate reductase): 4 µM

GENTAMICIN
MIC (Pseudomonas aeruginosa [17]): 1 µg/mL
MIC (Bacillus subtilis [2]): 2 µg/mL
MIC (Staphylococcus aureus [3]): 2 µg/mL

COc1cc2nc(SCc3cc(OC)c(OC)c(OC)c3)n(-c3ccccc3)c(=O)c2cc1OC
zone of inhibition at 200 µg/disc (Candida albicans): 8 mm
zone of inhibition at 200 µg/disc (Bacillus subtilis [1]): 19 mm
MIC (Pseudomonas aeruginosa [17]; IFO 3448, 24 h): 8 µg/mL (≈ 16.2 µM)
MIC (Bacillus subtilis [2]; IFO 3007, 24 h): 8 µg/mL (≈ 16.2 µM)
MIC (Staphylococcus aureus [3]; IFO 3060, 24 h): 8 µg/mL (≈ 16.2 µM)
zone of inhibition at 200 µg/disc (Staphylococcus aureus [4]): 15 mm
zone of inhibition at 200 µg/disc (Escherichia coli [5]): 18 mm
zone of inhibition at 200 µg/disc (Pseudomonas aeruginosa [6]): 16 mm
IC50 (Dihydrofolate reductase): 0.9 µM
MIC (Escherichia coli [7]): 8 µg/mL (≈ 16.2 µM)

COc1ccc(CSc2nc3ccc(C)cc3c(=O)n2-c2ccccc2OC)cc1
IC50 (Dihydrofolate reductase): 0.9 µM

COc1ccc(CSc2nc3ccc(C)cc3c(=O)n2Cc2ccccc2)cc1
IC50 (Dihydrofolate reductase): 0.01 µM

COc1ccc(-n2c(SCc3cc(OC)c(OC)c(OC)c3)nc3cc(OC)c(OC)cc3c2=O)cc1
IC50 (Dihydrofolate reductase): 1.2 µM

COc1ccc(CSc2nc3cc(OC)c(OC)cc3c(=O)n2-c2ccccc2OC)cc1
IC50 (Dihydrofolate reductase): 0.6 µM

COc1cc2nc(SCc3cc(OC)c(OC)c(OC)c3)n(-c3ccc(Cl)cc3)c(=O)c2cc1OC
zone of inhibition at 200 µg/disc (Candida albicans): 8 mm
zone of inhibition at 200 µg/disc (Bacillus subtilis [1]): 26 mm
MIC (Bacillus subtilis [2]; IFO 3007, 24 h): 2 µg/mL (≈ 3.78 µM)
MIC (Staphylococcus aureus [3]; IFO 3060, 24 h): 4 µg/mL (≈ 7.56 µM)
zone of inhibition at 200 µg/disc (Staphylococcus aureus [4]): 22 mm
zone of inhibition at 200 µg/disc (Escherichia coli [5]): 18 mm
zone of inhibition at 200 µg/disc (Pseudomonas aeruginosa [6]): 12 mm
IC50 (Dihydrofolate reductase): 0.9 µM
MIC (Escherichia coli [7]): 8 µg/mL (≈ 15.1 µM)

COc1ccc(CSc2nc3ccc(C)cc3c(=O)n2-c2ccc(OC)cc2OC)cc1
IC50 (Dihydrofolate reductase): 0.7 µM

COc1ccc(CSc2nc3ccc(C)cc3c(=O)n2-c2ccc(OC)cc2)cc1
IC50 (Dihydrofolate reductase): 1.2 µM
